Assay results reported in ChEMBL document CHEMBL2146409, “Phenethyl nicotinamides, a novel class of Na(V)1.7 channel blockers: structure and activity relationship” (Bioorg Med Chem Lett, 2012).

Legend:
[1] = test system: Liver microsomes; assay: Intrinsic clearance in human liver microsomes; assay type: ADME, Microsome
[2] = test system: Liver microsomes; assay: Metabolic stability in human liver microsomes by glutathione trapping assay; assay type: ADME, Microsome
[3] = test system: Liver microsomes; assay: Intrinsic clearance in rat liver microsomes; assay type: ADME, Microsome
[4] = Half life in rat at 3 umol/kg, iv; assay type: ADME, organism-based; settings: in vivo
Procedure, shortened: (§1)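 Fasted male Sprague-Dawley rats given a single intravenous dose of 3 μmol/kg. Three animals per administration per compound; plasma PK parameters derived.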

[5] = Half life in rat at 10 umol/kg, po; assay type: ADME, organism-based; settings: in vivo
Procedure, shortened: (§2)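 Fasted male Sprague-Dawley rats dosed per orally at 10 µmol/kg. Three animals per administration per compound; plasma exposure and PK parameters derived.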

[6] = Oral bioavailability in rat at 10 umol/kg; assay type: ADME, organism-based; settings: in vivo; procedure, shortened: as §2
[7] = Tmax in rat at 10 umol/kg, po; assay type: ADME, organism-based; settings: in vivo; procedure, shortened: as §2
[8] = test system: Rattus norvegicus; assay: Dose normalized AUC in rat at 3 umol/kg, iv; assay type: ADME, organism-based; settings: in vivo; procedure, shortened: as §1
[9] = Volume of distribution at steady state in rat at 3 umol/kg, iv; assay type: ADME, organism-based; settings: in vivo, read-out: Vdss; procedure, shortened: as §1
[10] = Clearance in rat at 3 umol/kg, iv; assay type: ADME, organism-based; settings: in vivo; procedure, shortened: as §1
[11] = test system: Rattus norvegicus; assay: Dose normalised AUC in rat at 10 umol/kg, po; assay type: ADME, organism-based; settings: in vivo; procedure, shortened: as §2
[12] = Cmax in rat at 10 umol/kg, po; assay type: ADME, organism-based; design: dose 10 umol/kg, route oral; settings: in vivo; procedure, shortened: as §2
[13] = Oral bioavailability in rat in presence of 1-aminobenzotriazole; settings: in vivo

SMILES	CLH [1]	Stability [2]	CLH [3]	other results
COc1ncc(-c2ccc(C)nc2CCNC(=O)c2ccc(OCCC(F)(F)F)nc2)cn1	< 10 µL/min/µg	Stable	< 10 µL/min/µg	
COc1ncc(-c2cccc(C)c2CCNC(=O)c2ccc(OCCC(F)(F)F)nc2)cn1	65 µL/min/µg	Stable	32 µL/min/µg	half-life [4]: 0.98 h; half-life [5]: 2.4 h; bioavailability [6]: 0.6%; Tmax [7]: 0.25 h; AUC/dose [8]: 0.33 kg·h/L; Vd [9]: 2.4 L/kg; clearance [10]: 50 mL/min/kg; AUC/dose [11]: 0.002 kg·h/L; Cmax [12]: 20 nM
Cc1ncc(-c2ccccc2CCNC(=O)c2ccc(OCCC(F)(F)F)nc2)cn1	11 µL/min/µg	Unstable	> 500 µL/min/µg	
Cc1cnc(-c2c(F)ccc(F)c2CCNC(=O)c2ccc(COCC(F)(F)F)nc2)cn1	21 µL/min/µg	Stable	< 10 µL/min/µg	bioavailability [13]: 40%; half-life [4]: 5.9 h; half-life [5]: 2.3 h; bioavailability [6]: 7%; Tmax [7]: 0.5 h; AUC/dose [8]: 0.68 kg·h/L; Vd [9]: 1.74 L/kg; clearance [10]: 24.6 mL/min/kg; AUC/dose [11]: 0.05 kg·h/L; Cmax [12]: 250 nM
COc1cnc(-c2cccc(F)c2C(F)(F)CNC(=O)c2ccc(COCC(F)(F)F)nc2)cn1	< 10 µL/min/µg	Stable	24 µL/min/µg	
Cc1ncc(-c2ccccc2CCNC(=O)c2ccc(OCCOCC(F)(F)F)nc2)cn1	23 µL/min/µg		< 10 µL/min/µg	
COc1ncc(-c2cccnc2CCNC(=O)c2ccc(OCCC(F)(F)F)nc2)cn1	< 10 µL/min/µg	Stable	< 10 µL/min/µg	
COc1cnc(-c2ccc(Cl)cc2CCNC(=O)c2ccc(COCC(F)(F)F)nc2)cn1	72 µL/min/µg			
COc1cnc(-c2c(OC)ccc(F)c2CCNC(=O)c2ccc(COCC(F)(F)F)nc2)cn1	46 µL/min/µg		67 µL/min/µg	
O=C(NCCc1ccccc1-c1cccnc1)c1ccc(OCCC(F)(F)F)nc1	160 µL/min/µg	Unstable	> 500 µL/min/µg	
COc1cnc(-c2ccccc2C(F)(F)CNC(=O)c2ccc(COCC(F)(F)F)nc2)cn1	< 10 µL/min/µg	Stable	16 µL/min/µg	half-life [4]: 1.2 h; half-life [5]: 2.8 h; bioavailability [6]: 27%; Tmax [7]: 0.33 h; AUC/dose [8]: 1.5 kg·h/L; Vd [9]: 0.72 L/kg; clearance [10]: 11 mL/min/kg; AUC/dose [11]: 0.41 kg·h/L; Cmax [12]: 1400 nM
COc1cnc(-c2c(C)ccc(F)c2CCNC(=O)c2ccc(COCC(F)(F)F)nc2)cn1	61 µL/min/µg	Unstable	88 µL/min/µg	half-life [4]: 0.9 h; half-life [5]: 3.6 h; bioavailability [6]: 4%; Tmax [7]: 1.5 h; AUC/dose [8]: 0.91 kg·h/L; Vd [9]: 1.5 L/kg; clearance [10]: 19 mL/min/kg; AUC/dose [11]: 0.03 kg·h/L; Cmax [12]: 530 nM
O=C(NCCc1ccccc1-c1ccc(CO)nc1)c1ccc(OCCC(F)(F)F)nc1	10 µL/min/µg		130 µL/min/µg	
COc1ncc(-c2ccccc2C(F)(F)CNC(=O)c2ccc(COCC(F)(F)F)nc2)cn1	< 10 µL/min/µg	Stable	13 µL/min/µg	half-life [4]: 2 h; half-life [5]: 2.4 h; bioavailability [6]: 34%; Tmax [7]: 0.75 h; AUC/dose [8]: 0.71 kg·h/L; Vd [9]: 1.4 L/kg; clearance [10]: 23 mL/min/kg; AUC/dose [11]: 0.24 kg·h/L; Cmax [12]: 840 nM
COc1ncc(-c2c(C)ccc(F)c2CCNC(=O)c2ccc(OCC(F)(F)F)nc2)cn1	74 µL/min/µg	Stable	35 µL/min/µg	
COc1ncc(-c2c(C)ccc(F)c2CCNC(=O)c2ccc(OCCC(F)(F)F)nc2)cn1	100 µL/min/µg		230 µL/min/µg	
O=C(NCCc1ccccc1-c1cnc(OC(F)F)cn1)c1ccc(OCCC(F)(F)F)nc1	210 µL/min/µg		270 µL/min/µg	

SMILES	CLH [1]	Stability [2]	CLH [3]	other results
COc1ncc(-c2cccnc2C(F)(F)CNC(=O)c2ccc(OCCC(F)(F)F)nc2)cn1	< 10 µL/min/µg		< 10 µL/min/µg	
Cc1ncc(-c2ccccc2CCNC(=O)c2ccc(C(=O)NCCCC(F)(F)F)nc2)cn1	11 µL/min/µg	Unstable	< 10 µL/min/µg	
COc1cnc(-c2c(F)ccc(F)c2CCNC(=O)c2ccc(COCC(F)(F)F)nc2)cn1	44 µL/min/µg	Stable	45 µL/min/µg	half-life [4]: 0.9 h; half-life [5]: 3 h; bioavailability [6]: 5%; Tmax [7]: 0.67 h; AUC/dose [8]: 1.3 kg·h/L; Vd [9]: 0.85 L/kg; clearance [10]: 13 mL/min/kg; AUC/dose [11]: 0.06 kg·h/L; Cmax [12]: 160 nM
COc1ncc(-c2ccccc2CCNC(=O)c2ccc(OCCC(F)(F)F)nc2)cn1	17 µL/min/µg		> 500 µL/min/µg	
Cc1ncc(-c2ccccc2CCNC(=O)c2ccc(COCC(F)(F)F)nc2)cn1	< 10 µL/min/µg	Unstable	< 10 µL/min/µg	
COc1cnc(-c2ccccc2CCNC(=O)c2ccc(OCCC(F)(F)F)nc2)cn1	124 µL/min/µg	Unstable	129 µL/min/µg	
COc1ccc(CCNC(=O)c2ccc(OCCC(F)(F)F)nc2)c(-c2cnc(OC)nc2)c1	40 µL/min/µg		150 µL/min/µg	
COc1ncc(-c2cccc(C#N)c2CCNC(=O)c2ccc(OCCC(F)(F)F)nc2)cn1	< 10 µL/min/µg	Stable	24 µL/min/µg	
COc1ncc(-c2cccc(Cl)c2CCNC(=O)c2ccc(OCCC(F)(F)F)nc2)cn1	17 µL/min/µg	Unstable	< 10 µL/min/µg	
Cc1ncc(-c2ccccc2CCNC(=O)c2ccc(CNCCC(F)(F)F)nc2)cn1	15 µL/min/µg		< 10 µL/min/µg	
COc1ncc(-c2cccc(F)c2CCNC(=O)c2ccc(OCCC(F)(F)F)nc2)cn1	< 10 µL/min/µg	Unstable	13 µL/min/µg	
COc1ncc(-c2cccc(OC)c2CCNC(=O)c2ccc(OCCC(F)(F)F)nc2)cn1	45 µL/min/µg		17 µL/min/µg	
COc1ncc(-c2cccc3c2C[C@H](NC(=O)c2ccc(OCCC(F)(F)F)nc2)CO3)cn1		Stable		half-life [4]: 6.4 h; half-life [5]: 7.6 h; bioavailability [6]: 26%; Tmax [7]: 4.8 h; AUC/dose [8]: 1.2 kg·h/L; Vd [9]: 7.2 L/kg; clearance [10]: 14 mL/min/kg; AUC/dose [11]: 0.32 kg·h/L; Cmax [12]: 230 nM
COc1ncc(-c2cc(C)cnc2CCNC(=O)c2ccc(COCC(F)(F)F)nc2)cn1	< 10 µL/min/µg		< 10 µL/min/µg	
COc1ncc(-c2cccc(OC(F)F)c2CCNC(=O)c2ccc(OCCC(F)(F)F)nc2)cn1	< 10 µL/min/µg		190 µL/min/µg	
COc1ncc(-c2cccnc2C(C)CNC(=O)c2ccc(OCCC(F)(F)F)nc2)cn1 (stereo unspecified)	< 10 µL/min/µg		< 10 µL/min/µg	
